What was measured:
[1] = system: Cryptococcus gattii species complex; test: Ratio of compound MIC for Cryptococcus gattii 196L/03 in presence of fluconazole to compound MIC for Cryptococcus gattii 196L/03 in absence of fluconazole by checkerboard microtiter test; type: functional, Cryptococcus bacillisporus
How it was run: (§1)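 Checkerboard microdilution: eight two-fold dilutions of test compound (0.11 to 15.6 µM) crossed with amphotericin B (0.025 to 3.9 µM, in DMSO) or fluconazole (0.48 to 62.5 µM, in water). Inoculum per CLSI M27-A3 in RPMI-MOPS pH 7.0, 1-5 x10^3 cells/mL. Growth 48 to 72 h. Effective MIC is the combination concentration giving complete inhibition. FICs derived from MICs in combination versus alone.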

Cryptococcus neoformans [2] = test: Ratio of compound MIC for Cryptococcus neoformans 5396 in presence of amphotericin B to compound MIC for Cryptococcus neoformans 5396 in absence of amphotericin B by checkerboard microtiter test; type: functional; how it was run: as §1
Cryptococcus neoformans [3] = test: Ratio of compound MIC for Cryptococcus neoformans ATCC 24067 in presence of fluconazole to compound MIC for Cryptococcus neoformans ATCC 24067 in absence of fluconazole by checkerboard microtiter test; type: functional; how it was run: as §1
[4] = system: Cryptococcus gattii species complex; test: Ratio of compound MIC for Cryptococcus gattii ICB181 in presence of amphotericin B to compound MIC for Cryptococcus gattii ICB181 in absence of amphotericin B by checkerboard microtiter test; type: functional, Cryptococcus bacillisporus; how it was run: as §1
Cryptococcus neoformans [5] = test: Ratio of compound MIC for Cryptococcus neoformans LMM820 in presence of fluconazole to compound MIC for Cryptococcus neoformans LMM820 in absence of fluconazole by checkerboard microtiter test; type: functional; how it was run: as §1
[6] = system: Cryptococcus gattii species complex; test: Ratio of compound MIC for Cryptococcus gattii 196L/03 in presence of amphotericin B to compound MIC for Cryptococcus gattii 196L/03 in absence of amphotericin B by checkerboard microtiter test; type: functional, Cryptococcus bacillisporus; how it was run: as §1
Cryptococcus neoformans [7] = test: Ratio of compound MIC for Cryptococcus neoformans CN31 in presence of fluconazole to compound MIC for Cryptococcus neoformans CN31 in absence of fluconazole by checkerboard microtiter test; type: functional; how it was run: as §1
[8] = system: Cryptococcus gattii species complex; test: Ratio of compound MIC for Cryptococcus gattii 23/10993 in presence of amphotericin B to compound MIC for Cryptococcus gattii 23/10993 in absence of amphotericin B by checkerboard microtiter test; type: functional, Cryptococcus bacillisporus; how it was run: as §1
Cryptococcus neoformans [9] = test: Ratio of compound MIC for Cryptococcus neoformans ATCC 28957 in presence of amphotericin B to compound MIC for Cryptococcus neoformans ATCC 28957 in absence of amphotericin B by checkerboard microtiter test; type: functional; how it was run: as §1
Cryptococcus neoformans [10] = test: Ratio of compound MIC for Cryptococcus neoformans LMM820 in presence of amphotericin B to compound MIC for Cryptococcus neoformans LMM820 in absence of amphotericin B by checkerboard microtiter test; type: functional; how it was run: as §1
Cryptococcus neoformans [11] = test: Ratio of compound MIC for Cryptococcus neoformans ATCC 62066 in presence of amphotericin B to compound MIC for Cryptococcus neoformans ATCC 62066 in absence of amphotericin B by checkerboard microtiter test; type: functional; how it was run: as §1
[12] = system: Cryptococcus gattii species complex; test: Ratio of compound MIC for Cryptococcus gattii L24/01 in presence of amphotericin B to compound MIC for Cryptococcus gattii L24/01 in absence of amphotericin B by checkerboard microtiter test; type: functional, Cryptococcus bacillisporus; how it was run: as §1
Cryptococcus neoformans [13] = test: Ratio of compound MIC for Cryptococcus neoformans 27JF in presence of fluconazole to compound MIC for Cryptococcus neoformans 27JF in absence of fluconazole by checkerboard microtiter test; type: functional; how it was run: as §1
[14] = system: Cryptococcus gattii species complex; test: Ratio of compound MIC for Cryptococcus gattii 1913ER in presence of fluconazole to compound MIC for Cryptococcus gattii 1913ER in absence of fluconazole by checkerboard microtiter test; type: functional, Cryptococcus bacillisporus; how it was run: as §1
[15] = system: Cryptococcus gattii species complex; test: Ratio of compound MIC for Cryptococcus gattii L24/01 in presence of fluconazole to compound MIC for Cryptococcus gattii L24/01 in absence of fluconazole by checkerboard microtiter test; type: functional, Cryptococcus bacillisporus; how it was run: as §1
[16] = system: Cryptococcus gattii species complex; test: Ratio of compound MIC for Cryptococcus gattii L28/02 in presence of fluconazole to compound MIC for Cryptococcus gattii L28/02 in absence of fluconazole by checkerboard microtiter test; type: functional, Cryptococcus bacillisporus; how it was run: as §1
[17] = system: Cryptococcus gattii species complex; test: Ratio of compound MIC for Cryptococcus gattii L27/01 in presence of amphotericin B to compound MIC for Cryptococcus gattii L27/01 in absence of amphotericin B by checkerboard microtiter test; type: functional, Cryptococcus bacillisporus; how it was run: as §1
Cryptococcus neoformans [18] = test: Ratio of compound MIC for Cryptococcus neoformans ATCC 28957 in presence of fluconazole to compound MIC for Cryptococcus neoformans ATCC 28957 in absence of fluconazole by checkerboard microtiter test; type: functional; how it was run: as §1
Cryptococcus gattii = test: Ratio of compound MIC for Cryptococcus gattii ATCC 24065 in presence of amphotericin B to compound MIC for Cryptococcus gattii ATCC 24065 in absence of amphotericin B by checkerboard microtiter test
[19] = system: Cryptococcus gattii species complex; test: Ratio of compound MIC for Cryptococcus gattii 23/10993 in presence of fluconazole to compound MIC for Cryptococcus gattii 23/10993 in absence of fluconazole by checkerboard microtiter test; type: functional, Cryptococcus bacillisporus; how it was run: as §1
Cryptococcus neoformans [20] = test: Ratio of compound MIC for Cryptococcus neoformans ATCC 62066 in presence of fluconazole to compound MIC for Cryptococcus neoformans ATCC 62066 in absence of fluconazole by checkerboard microtiter test; type: functional; how it was run: as §1
Cryptococcus neoformans [21] = test: Ratio of compound MIC for Cryptococcus neoformans WP in presence of amphotericin B to compound MIC for Cryptococcus neoformans WP in absence of amphotericin B by checkerboard microtiter test; type: functional; how it was run: as §1
[22] = system: Cryptococcus gattii species complex; test: Ratio of compound MIC for Cryptococcus gattii 1913ER in presence of amphotericin B to compound MIC for Cryptococcus gattii 1913ER in absence of amphotericin B by checkerboard microtiter test; type: functional, Cryptococcus bacillisporus; how it was run: as §1
[23] = system: Cryptococcus gattii species complex; test: Ratio of compound MIC for Cryptococcus gattii 135L/03 in presence of fluconazole to compound MIC for Cryptococcus gattii 135L/03 in absence of fluconazole by checkerboard microtiter test; type: functional, Cryptococcus bacillisporus; how it was run: as §1
[24] = system: Cryptococcus gattii species complex; test: Ratio of compound MIC for Cryptococcus gattii L27/01 in presence of fluconazole to compound MIC for Cryptococcus gattii L27/01 in absence of fluconazole by checkerboard microtiter test; type: functional, Cryptococcus bacillisporus; how it was run: as §1
Cryptococcus neoformans [25] = test: Ratio of compound MIC for Cryptococcus neoformans 96806 in presence of amphotericin B to compound MIC for Cryptococcus neoformans 96806 in absence of amphotericin B by checkerboard microtiter test; type: functional; how it was run: as §1
Cryptococcus neoformans [26] = test: Ratio of compound MIC for Cryptococcus neoformans 28JF in presence of fluconazole to compound MIC for Cryptococcus neoformans 28JF in absence of fluconazole by checkerboard microtiter test; type: functional; how it was run: as §1
[27] = system: Cryptococcus bacillisporus; test: Ratio of compound MIC for Cryptococcus gattii ATCC 32608 in presence of fluconazole to compound MIC for Cryptococcus gattii ATCC 32608 in absence of fluconazole by checkerboard microtiter test; type: functional; how it was run: as §1
[28] = system: Cryptococcus gattii species complex; test: Ratio of compound MIC for Cryptococcus gattii LMM818 in presence of fluconazole to compound MIC for Cryptococcus gattii LMM818 in absence of fluconazole by checkerboard microtiter test; type: functional, Cryptococcus bacillisporus; how it was run: as §1
[29] = system: Cryptococcus gattii species complex; test: Ratio of compound MIC for Cryptococcus gattii 547/OTTI-97-PI-10 in presence of fluconazole to compound MIC for Cryptococcus gattii 547/OTTI-97-PI-10 in absence of fluconazole by checkerboard microtiter test; type: functional, Cryptococcus bacillisporus; how it was run: as §1

| SMILES | fractional inhibitory concentration index (FICI) [1] | fractional inhibitory concentration index (FICI) (Cryptococcus neoformans [2]) | fractional inhibitory concentration index (FICI) (Cryptococcus neoformans [3]) | fractional inhibitory concentration index (FICI) [4] | fractional inhibitory concentration index (FICI) (Cryptococcus neoformans [5]) | fractional inhibitory concentration index (FICI) [6] | fractional inhibitory concentration index (FICI) (Cryptococcus neoformans [7]) | fractional inhibitory concentration index (FICI) [8] | fractional inhibitory concentration index (FICI) (Cryptococcus neoformans [9]) | fractional inhibitory concentration index (FICI) (Cryptococcus neoformans [10]) | fractional inhibitory concentration index (FICI) (Cryptococcus neoformans [11]) | fractional inhibitory concentration index (FICI) [12] | fractional inhibitory concentration index (FICI) (Cryptococcus neoformans [13]) | fractional inhibitory concentration index (FICI) [14] | fractional inhibitory concentration index (FICI) [15] | fractional inhibitory concentration index (FICI) [16] | fractional inhibitory concentration index (FICI) [17] | fractional inhibitory concentration index (FICI) (Cryptococcus neoformans [18]) | fractional inhibitory concentration index (FICI) (Cryptococcus gattii) | fractional inhibitory concentration index (FICI) [19] | other results |
| --- | --- | --- | --- | --- | --- | --- | --- | --- | --- | --- | --- | --- | --- | --- | --- | --- | --- | --- | --- | --- | --- |
| COc1ccc(-c2csc(N/N=C(\C)CCO)n2)cc1 | 1.95 | 1.58 | 1.92 | 9.55 | 2.1 | 9.38 | 4.38 | 3.51 | 1.98 | 2.58 | 2.58 | 4.98 | 7.44 | 2.47 | 3.32 | 1.01 | 4.61 | 2.28 | 2.98 | 2.28 | fractional inhibitory concentration index (FICI) (Cryptococcus neoformans [20]): 2.3; fractional inhibitory concentration index (FICI) (Cryptococcus neoformans [21]): 2.78; fractional inhibitory concentration index (FICI) [22]: 2.78; fractional inhibitory concentration index (FICI) [23]: 2.38; fractional inhibitory concentration index (FICI) [24]: 2.14; fractional inhibitory concentration index (FICI) (Cryptococcus neoformans [25]): 2.78; fractional inhibitory concentration index (FICI) (Cryptococcus neoformans [26]): 1.47; fractional inhibitory concentration index (FICI) [27]: 2.32; fractional inhibitory concentration index (FICI) [28]: 2.32; fractional inhibitory concentration index (FICI) [29]: 3.31 |
| COc1ccc(-c2csc(N/N=C/C3CCCCC3)n2)cc1 | 2.28 | 2.07 | 3.97 | 1.73 | 4.59 | 1.58 | 2.58 | 2.36 | 2.07 | 2.78 | 2.58 | 2.38 | 4.59 | 2.46 | 6.79 | 4.38 | 2.66 | 2.51 | 2 | 2.46 | fractional inhibitory concentration index (FICI) (Cryptococcus neoformans [20]): 3.58; fractional inhibitory concentration index (FICI) (Cryptococcus neoformans [21]): 1.46; fractional inhibitory concentration index (FICI) [22]: 1.75; fractional inhibitory concentration index (FICI) [23]: 2.71; fractional inhibitory concentration index (FICI) [24]: 1.18; fractional inhibitory concentration index (FICI) (Cryptococcus neoformans [25]): 1.46; fractional inhibitory concentration index (FICI) (Cryptococcus neoformans [26]): 4.59; fractional inhibitory concentration index (FICI) [27]: 4.38; fractional inhibitory concentration index (FICI) [28]: 1.19; fractional inhibitory concentration index (FICI) [29]: 3.46 |
